Data from publication PMC3746001 (ACS chemical biology, 2013).
Like-named read-outs stand apart in the source and are kept apart here.

What was measured:
[1] = biological target: T1, human DNA polymerase eta (hpol η) (Homo sapiens, UniProt Q9Y253); test: Fluorescence-based polymerase strand-displacement assay, hpol η; assay type: biochemical; conditions: IC50 for inhibition of hpol η, 10 nM hpol η, 50 nM DNA, 0.1 mM dTTP; mean ± standard deviation, triplicate
T1 sequence (Q9Y253 1-437): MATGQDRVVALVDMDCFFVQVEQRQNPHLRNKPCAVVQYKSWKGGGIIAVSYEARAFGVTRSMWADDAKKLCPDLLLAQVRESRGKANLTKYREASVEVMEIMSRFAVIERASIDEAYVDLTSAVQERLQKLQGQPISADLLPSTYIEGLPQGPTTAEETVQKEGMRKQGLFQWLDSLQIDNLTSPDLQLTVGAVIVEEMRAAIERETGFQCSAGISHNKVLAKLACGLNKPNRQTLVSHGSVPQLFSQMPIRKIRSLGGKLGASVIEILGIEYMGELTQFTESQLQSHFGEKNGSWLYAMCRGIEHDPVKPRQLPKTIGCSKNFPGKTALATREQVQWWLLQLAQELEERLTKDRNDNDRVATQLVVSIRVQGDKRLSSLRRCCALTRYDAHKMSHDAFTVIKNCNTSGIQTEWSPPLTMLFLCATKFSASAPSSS

[2] = biological target: T2, human Y-family DNA polymerase kappa (hpol κ) (Homo sapiens, UniProt Q9UBT6); test: Fluorescence-based polymerase assay, hpol κ; assay type: biochemical
T2 sequence (Q9UBT6 19-526): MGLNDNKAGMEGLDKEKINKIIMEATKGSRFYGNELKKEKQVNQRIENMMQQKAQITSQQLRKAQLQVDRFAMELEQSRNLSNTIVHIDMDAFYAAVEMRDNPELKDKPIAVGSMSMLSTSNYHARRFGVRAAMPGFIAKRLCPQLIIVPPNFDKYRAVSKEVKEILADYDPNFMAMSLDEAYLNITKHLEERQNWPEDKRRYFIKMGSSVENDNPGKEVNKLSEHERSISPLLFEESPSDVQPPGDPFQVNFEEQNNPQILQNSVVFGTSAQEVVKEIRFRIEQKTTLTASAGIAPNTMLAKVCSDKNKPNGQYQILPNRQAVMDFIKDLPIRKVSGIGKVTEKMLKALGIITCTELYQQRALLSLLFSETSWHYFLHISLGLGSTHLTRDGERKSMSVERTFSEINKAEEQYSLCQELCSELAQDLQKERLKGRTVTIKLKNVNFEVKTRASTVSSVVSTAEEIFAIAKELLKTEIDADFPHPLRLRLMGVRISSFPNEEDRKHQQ

[3] = biological target: T3, hpol ι (Homo sapiens, UniProt Q9UNA4); test: Fluorescence-based polymerase assay, hpol ι; assay type: biochemical
T3 sequence (Q9UNA4 26-446): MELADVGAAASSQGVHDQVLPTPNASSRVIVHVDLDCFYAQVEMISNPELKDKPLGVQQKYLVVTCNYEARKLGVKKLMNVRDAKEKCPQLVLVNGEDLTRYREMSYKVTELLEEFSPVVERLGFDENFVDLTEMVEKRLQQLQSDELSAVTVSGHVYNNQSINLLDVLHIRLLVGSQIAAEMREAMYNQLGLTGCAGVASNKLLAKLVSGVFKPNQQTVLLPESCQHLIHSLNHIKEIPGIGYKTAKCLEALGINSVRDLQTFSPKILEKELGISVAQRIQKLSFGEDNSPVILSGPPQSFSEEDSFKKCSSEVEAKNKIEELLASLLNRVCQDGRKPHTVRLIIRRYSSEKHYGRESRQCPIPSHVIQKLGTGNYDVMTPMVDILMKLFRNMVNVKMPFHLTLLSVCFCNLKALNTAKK

[4] = biological target: HIV-1 RT (Human immunodeficiency virus type 1 group M subtype B, UniProt P04585); test: Fluorescence-based polymerase assay, HIV-1 RT; assay type: biochemical
[5] = test system: hpol η; test: Steady-state kinetic analysis of hpol η activity in the presence of inhibitor; assay type: biochemical, human; conditions: for kcat: varying dTTP
Procedure, shortened: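 Recombinant hpol η (His/GST-tagged in E. coli BL21(DE3), nickel then GST affinity, GST cleaved) in the fluorescence strand-displacement assay (TAMRA-labelled displaced strand), in 50 mM Tris pH 8.0, 40 mM NaCl, 2 mM DTT, 0.01% Tween-20. dTTP was 1–100 µM and inhibitor 0 or 1–50 µM. RFU were converted to product, linear velocities fit to a hyperbola and corrected for enzyme concentration to give kcat and Km,dTTP.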

`O=C1NC(=S)NC(=O)C1=Cc1cn(C(=O)c2ccccc2Br)c2ccc(Cl)cc12` [ITBA-12, 5-((1-(2-bromobenzoyl)-5-chloro-1H-indol-3-yl)methylene)-2-thioxodihydropyrimidine-4,6(1H,5H)-dione] was tested, and the IC50 [1] was 29.8 ± 2.7 µM, the IC50 [2] was 59 ± 11 µM and the “IC50 for hpol κ relative to hpol η” value ([2]; hpol κ versus hpol η) was “twice as high”. It also gave an IC50 [3] of ~80 µM, an IC50 [4] of ~80 µM and a Km ([5]; read-out: Km,dTTP, varying dTTP, [ITBA-12] 1 μM) of 6.7 ± 0.9 µM. It also gave a Km ([5]; read-out: Km,dTTP, varying dTTP, [ITBA-12] 10 μM) of 7.6 ± 1 µM, a Km ([5]; read-out: Km,dTTP, varying dTTP, [ITBA-12] 20 μM) of 8.5 ± 1.4 µM and a Km ([5]; read-out: Km,dTTP, varying dTTP, [ITBA-12] 40 μM) of 15 ± 2 µM. It also gave a Km ([5]; read-out: Km,dTTP, varying dTTP, [ITBA-12] 50 μM) of 26.7 ± 5.6 µM, a kcat ([5]; [ITBA-12] 1 μM) of 0.065 ± 0.0017 s⁻¹ and a kcat ([5]; [ITBA-12] 10 μM) of 0.0717 ± 0.0017 s⁻¹. For the same compound, the kcat ([5]; [ITBA-12] 20 μM) was 0.0667 ± 0.0033 s⁻¹, the kcat ([5]; [ITBA-12] 40 μM) was 0.07 ± 0.0033 s⁻¹ and the kcat ([5]; [ITBA-12] 50 μM) was 0.0583 ± 0.005 s⁻¹.
